{"source": "paper PMC6467359", "about": "(Toxicological Research, 2019)", "key": {"[1]": {"system": "ovarian cancer cell line A2780", "settings": "read-out: half maximal inhibitory concentration (IC50); A2780 ref 9; cited from earlier work"}, "[2]": {"system": "SKOV-3 cells", "assay": "Cell imaging", "type": "cell-based, human", "settings": "for morphological change of treated SKOV-3 cells: 48 hr, 200× magnification, α-mangostin 7.309 μM, apigenin 18.502 μM, doxorubicin 0.431 μM"}, "[3]": {"system": "WI-38 cells", "assay": "MTT assay of cell viability, WI-38 lung fibroblasts", "type": "cell-based, human", "settings": "for IC50: read-out: IC50 value, WI-38 cells", "method_in_brief": "(§1)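 Untransformed human fibroblasts (CCD-986Sk skin, WI-38 lung) in MEM with 10% FCS were seeded at 1 × 10^4 cells/well, cultured overnight, then exposed to graded concentrations, or to 0.1% DMSO control, for 24 hr at 37°C, 5% CO2. MTT was added for 3 hr, formazan was dissolved in DMSO, and A560 was read. Survival was expressed relative to control, and IC50 was taken from the viability-versus-concentration plot; three independent repeats.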"}, "[4]": {"system": "CCD-986Sk cells", "assay": "MTT assay of cell viability, CCD-986Sk skin fibroblasts", "type": "cell-based, human", "settings": "for toxicity to CCD-986Sk cells: 24 hr of exposure", "method_in_brief": "as §1"}, "[5]": {"system": "SKOV-3 cells", "assay": "Cell cycle analysis by PI staining and flow cytometry", "type": "cell-based, human"}, "[6]": {"system": "BCL2", "assay": "RT-qPCR transcript expression in SKOV-3 cells, BCL2", "type": "cell-based, human", "settings": "SKOV-3, 24 hr, 18.502 μM, p < 0.01", "method_in_brief": "(§2)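 SKOV-3 cells were seeded at 5 × 10^5 in 5 mL flasks and treated for 24 hr in 0.1% DMSO (vehicle control). Total RNA was column-extracted. One-step SYBR RT-qPCR used 20 ng RNA and 0.4 μM each primer: RT at 42°C for 5 min, 95°C for 10 s, then 40 cycles of 95°C 10 s / 60°C 30 s, with melt-curve check. Expression was normalised to GAPDH and compared with control; three independent repeats, one-way ANOVA with Tukey test.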"}, "[7]": {"system": "SKOV-3 cells", "assay": "MTT assay of cell viability and proliferation, SKOV-3", "type": "cell-based, human", "settings": "for cytotoxicity to SKOV-3 cells relative to apigenin: ratio of IC50 values", "method_in_brief": "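SKOV-3 cells were seeded at 5 × 10^3 cells/well in McCoy's 5A with 10% FCS, cultured overnight, then exposed to a range of concentrations, or to 0.1% DMSO control, for 24, 48 and 72 hr. MTT was added for 3 hr, formazan was dissolved in DMSO, and A560 was read. Viability was expressed relative to control, and IC50 was read from the plot of % viable cells versus concentration; three independent repeats.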"}, "[8]": {"system": "caspase-9", "assay": "Caspase-9 colorimetric activity assay in treated SKOV-3 cells", "type": "cell-based, human", "settings": "SKOV-3, 24 hr", "method_in_brief": "(§3)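 SKOV-3 cells (McCoy's 5A, 10% FCS, 37°C, 5% CO2) were seeded at 5 × 10^5 in 5 mL flasks overnight, then treated in 0.1% DMSO vehicle (DMSO-only control) for 12 and 24 hr. Cells were trypsinized and lysed on ice, and 100 μg protein was taken per well. Reactions used 10 mM DTT final and caspase-specific colorimetric substrate, 37°C for 1–2 hr, read at 400–405 nm. Done in triplicate.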"}, "[9]": {"system": "caspase-3", "assay": "Caspase-3 colorimetric activity assay in treated SKOV-3 cells", "type": "cell-based, human", "settings": "α-mangostin 7.309 μM", "method_in_brief": "as §3"}, "[10]": {"system": "ES2 ovarian cancer cells", "settings": "0.033–1.0 mg/mL, 24 hr of exposure ref 10; cited from earlier work"}, "[11]": {"system": "SKOV-3 ovarian cancer cells", "settings": "0.033–1.0 mg/mL, 24 hr of exposure ref 10; cited from earlier work"}, "[12]": {"system": "NFκB", "assay": "RT-qPCR transcript expression in SKOV-3 cells, NFκB", "type": "cell-based, human", "settings": "SKOV-3, 24 hr, 7.309 μM"}, "[13]": {"system": "COX2", "assay": "RT-qPCR transcript expression in SKOV-3 cells, COX2", "type": "cell-based, human", "settings": "SKOV-3, 24 hr, 7.309 μM, p < 0.05", "method_in_brief": "as §2"}, "[14]": {"settings": "Homo sapiens, SK-OV-3, 24 h, read-out: IC50 value at an incubation time of 24 hr"}, "[15]": {"settings": "Homo sapiens, SK-OV-3, 48 h, read-out: IC50 value at an incubation time of 48 hr"}, "[16]": {"settings": "Homo sapiens, SK-OV-3, 72 h, read-out: IC50 value at an incubation time of 72 hr"}}, "note": "Read-outs that look alike come from different tables or passages of the source."}
{"smiles": "CCCCCCCCC(OCCC(C)C)c1ccc2c(c1OC)/C(=N/O)C=C/C2=N\\O", "note": "(stereo not shown) [(1E,4E)-6-(1-(isopentyloxy)nonyl)-5-methoxynaphthalene-1,4-dione dioxime]", "values": [{"measurement": "IC50", "setting": "[1]", "result": "8.26 ± 0.22", "unit": "µM"}]}
{"smiles": "O=c1cc(-c2ccc(O)cc2)oc2cc(O)cc(O)c12", "note": "[Apigenin]", "values": [{"measurement": "morphological change of treated SKOV-3 cells", "setting": "[2]", "result": "Cell shrinkage"}, {"measurement": "IC50", "setting": "[3]; Homo sapiens, WI-38, 24 h", "result": "36.9 ± 0.971", "unit": "µM"}, {"measurement": "concentration nontoxic to the cells", "setting": "[3]; WI-38, 24 hr", "result": "up to 27.753 μM"}, {"measurement": "concentration that did not affect cell growth", "setting": "[3]; WI-38, 24 hr", "result": "1156 to 2313", "unit": "nM"}, {"measurement": "toxicity to CCD-986Sk cells", "setting": "[4]", "result": "nontoxic"}, {"measurement": "cell survival", "setting": "[4]; CCD-986Sk, 24 hr, 92.510 μM", "result": 70, "unit": "%"}, {"measurement": "relative cell survival", "setting": "[4]; CCD-986Sk, 24 hr, 1.156–55.506 μM", "result": 100, "unit": "%"}, {"measurement": "cell cycle arrest (G2/M phase)", "setting": "[5]; SKOV-3, after 48 hr of exposure, 18.502 μM", "result": "likewise arrested the cells"}, {"measurement": "BCL2 transcript expression level relative to control", "setting": "[6]", "result": "upregulation was significant"}, {"measurement": "IC50", "setting": "[7]; [14]", "result": "26.5 ± 6.02", "unit": "µM"}, {"measurement": "IC50", "setting": "[7]; [15]", "result": "21.2 ± 5.25", "unit": "µM"}, {"measurement": "IC50", "setting": "[7]; [16]", "result": "18.2 ± 3.1", "unit": "µM"}, {"measurement": "caspase-9 level (activity) vs control", "setting": "[8]", "result": "statistically significant (p < 0.01)"}]}
{"smiles": "COc1cccc2c1C(=O)c1c(O)c3c(c(O)c1C2=O)C[C@@](O)(C(=O)CO)C[C@@H]3O[C@H]1C[C@H](N)[C@H](O)[C@H](C)O1", "note": "[Doxorubicin, reference compound]", "values": [{"measurement": "morphological change of treated SKOV-3 cells", "setting": "[2]", "result": "some cell blebbing"}, {"measurement": "IC50", "setting": "[3]; Homo sapiens, WI-38, 24 h", "result": "0.604 ± 0.156", "unit": "µM"}, {"measurement": "toxicity to CCD-986Sk cells", "setting": "[4]", "result": "did not affect the growth"}, {"measurement": "caspase-3 activity vs control", "setting": "[9]; SKOV-3, 24 hr, apigenin 18.502 μM, doxorubicin 0.431 μM", "result": "not significant"}, {"measurement": "IC50", "setting": "[7]; [14]", "result": "0.534 ± 0.084", "unit": "µM"}, {"measurement": "IC50", "setting": "[7]; [15]", "result": "0.343 ± 0.023", "unit": "µM"}, {"measurement": "IC50", "setting": "[7]; [16]", "result": "0.117 ± 0.008", "unit": "µM"}]}
{"smiles": "CC(=O)OCON=[N+]([O-])NCC(C)C", "note": "[O^2-(acetoxymethyl)-1-(iso-butylamino)diazen-1-ium-1,2-diolate]", "values": [{"measurement": "effect on proliferation", "setting": "[10]", "result": "reduced the proliferation"}, {"measurement": "effect on proliferation", "setting": "[11]", "result": "reduced the proliferation"}]}
{"smiles": "CC(=O)OCO/N=[N+](\\[O-])NC(C)C", "note": "[O^2-(acetoxymethyl)-1-(isopropylamino)diazen-1-ium-1,2-diolate]", "values": [{"measurement": "effect on proliferation", "setting": "[10]", "result": "reduced the proliferation"}, {"measurement": "effect on proliferation", "setting": "[11]", "result": "reduced the proliferation"}]}
{"smiles": "COc1c(O)cc2oc3cc(O)c(CC=C(C)C)c(O)c3c(=O)c2c1CC=C(C)C", "note": "[α-Mangostin]", "values": [{"measurement": "morphological change of treated SKOV-3 cells", "setting": "[2]", "result": "mostly damaged"}, {"measurement": "effect at the small-scale IC50 value in larger-scale cultures", "setting": "[2]; SKOV-3, 5 × 10^5 cells in 5 mL, T25 flasks", "result": "not effective at all"}, {"measurement": "IC50", "setting": "[3]; 24 hr of treatment, MTT", "result": "1.5 ± 0.464", "unit": "µM"}, {"measurement": "concentration safe for CCD-986Sk skin fibroblasts", "setting": "[4]; 24 hr", "result": "less than 6.091 μM"}, {"measurement": "cytotoxicity in CCD-986Sk cells, fold less than in SKOV-3 cells", "setting": "[4]; 24 hr", "result": "about 4 fold"}, {"measurement": "IC50", "setting": "[4]; read-out: IC50 value, CCD-986Sk cells, 24 hr of treatment, MTT", "result": "9.8 ± 3.17", "unit": "µM"}, {"measurement": "NFκB transcript expression level relative to control", "setting": "[12]", "result": "remained the same as in the control cells"}, {"measurement": "cell cycle arrest", "setting": "[5]; SKOV-3, after 24 hr of exposure, 7.309 μM", "result": "induced arrest at the G2/M phase"}, {"measurement": "caspase-3 activity vs control", "setting": "[9]; SKOV-3, 12 hr", "result": "significantly (p < 0.05) increased"}, {"measurement": "cytotoxicity to SKOV-3 cells relative to apigenin", "setting": "[7]; 24 hr", "result": 10.8, "unit": "fold"}, {"measurement": "cytotoxicity to SKOV-3 cells relative to apigenin", "setting": "[7]; 72 hr", "result": 5.9, "unit": "fold"}, {"measurement": "IC50", "setting": "[7]; read-out: IC50 value at an incubation time of 24 hr, SKOV-3 cells, MTT, 24 hr", "result": "2.47 ± 0.338", "unit": "µM"}, {"measurement": "IC50", "setting": "[7]; read-out: IC50 value at an incubation time of 48 hr, SKOV-3 cells, MTT, 48 hr", "result": "2.98 ± 0.054", "unit": "µM"}, {"measurement": "IC50", "setting": "[7]; read-out: IC50 value at an incubation time of 72 hr, SKOV-3 cells, MTT, 72 hr", "result": "3.06 ± 0.349", "unit": "µM"}, {"measurement": "COX2 transcript expression level relative to control", "setting": "[13]", "result": "upregulation was significant"}]}
